Source: ChEMBL document CHEMBL2321876
Converted amounts (≈) assume the structure as drawn. The source made the active and inactive calls. No rule for the calls is given here.

Key:
[1] = Displacement of Fl-Sal-AMS from Mycobacterium tuberculosis MbtA expressed in Escherichia coli after 30 mins by fluorescence polarization assay
Acinetobacter baumannii [2] = test: Antibacterial activity against Acinetobacter baumannii ATCC 19606 using iron-replete M9 minimal media after 15 hrs by broth microdilution assay; type: functional, organism-based; conditions: ATCC 19606 = CIP 70.34 = JCM 6841
How it was run: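 ATCC 19606 grown overnight at 30 °C on LB agar, washed twice in dipyridyl-containing M9/casamino acids medium, then diluted to A600 0.0003 in M9 minimal medium with 0.2% casamino acids plus 200 μM FeCl3. Inhibitors from DMSO at 100 μM final, in triplicate. Controls were tetracycline (100 ng/mL) and 1% DMSO. Incubated at 30 °C, A600 measured at 15 h.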

[3] = tested on: Mycobacterium tuberculosis; test: Bacteriostatic activity against Mycobacterium tuberculosis H37Rv using iron-deficient GAST media after 10 to 14 days by broth microdilution assay; type: functional
How it was run: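 Broth microdilution in iron-deficient GAST, in quadruplicate, with compounds from DMSO stocks and DMSO-matched control wells. Isoniazid served as positive control. Initial density 10⁴–10⁵ cells/assay, 100 μL/well, 37 °C. Growth was read as OD at 620 nm at 10–14 days, when untreated controls reached OD₆₂₀ 0.2–0.3.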

[4] = Displacement of Fl-Sal-AMS from Acinetobacter baumanni BasE expressed in Escherichia coli after 30 mins by fluorescence polarization assay; set-up: species or system Acinetobacter baumannii; conditions: read-out: Kd
[5] = tested on: Mycobacterium tuberculosis; test: Bacteriostatic activity against Mycobacterium tuberculosis H37Rv using iron-replete GAST media after 10 to 14 days by broth microdilution assay; type: functional
How it was run: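 Broth microdilution in GAST supplemented with 200 μM FeCl₃, in quadruplicate, with compounds from DMSO stocks and DMSO-matched controls. Isoniazid served as positive control. Inoculum 10⁴–10⁵ cells/assay, 100 μL/well, 37 °C. OD₆₂₀ was read at 10–14 days, when untreated controls reached 0.2–0.3.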

Acinetobacter baumannii [6] = test: Antibacterial activity against Acinetobacter baumannii ATCC 19606 using iron-deficient M9 minimal media after 15 hrs by broth microdilution assay; type: functional, organism-based; conditions: ATCC 19606 = CIP 70.34 = JCM 6841
How it was run: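 ATCC 19606 grown overnight at 30 °C on LB agar, washed twice and resuspended in M9 minimal medium with 0.2% casamino acids and 200 μM dipyridyl. Inoculated at A600 0.0003 in this medium plus 1 μM FeCl3. Inhibitors from DMSO at 100 μM final, in triplicate. Tetracycline (100 ng/mL) and 1% DMSO as controls. Incubated at 30 °C; A600 read at 15 h.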

[7] = Selectivity ratio of Kd for Mycobacterium tuberculosis MbtA to Kd for Acinetobacter baumanni BasE

Structure (SMILES) | Kd [1] | Activity (Acinetobacter baumannii [2]) | MIC99 [3] | Kd [4] | MIC99 [5] | Activity (Acinetobacter baumannii [6]) | Selectivity ratio [7]
CCOC(=O)c1cc(-c2ccccc2)nc2c1cnn2Cc1ccncc1 | > 100000 nM | inactive | > 125 µM | 2160 nM | 125 µM (≈ 44.8 µg/mL) | inactive | 
CCOC(=O)c1cc(-c2ccc(Oc3ccccc3)cc2)nc2c1cnn2Cc1ccncc1 |  |  | 50 µM (≈ 22.5 µg/mL) |  | 100 µM (≈ 45 µg/mL) |  | 
COc1ccc(-c2cc(C(=O)O)c3cnn(Cc4ccncc4)c3n2)cc1 | 3230 nM | inactive |  | 78.2 nM |  | inactive | 
O=C(O)c1cc(-c2cn[nH]c2)nc2c1cnn2Cc1ccncc1 | 27900 nM | inactive |  | 2300 nM |  | inactive | 
O=C(O)c1cc(-c2ccccc2)nc2c1cnn2Cc1ccc(O)cc1 | > 100000 nM | inactive |  | 556 nM |  | inactive | 
O=C(O)c1cc(-c2ccccc2)cc2c1cnn2Cc1ccncc1 | 27600 nM | inactive |  | 84.8 nM |  | inactive | 
CCCNC(=O)c1cc(-c2ccccc2)nc2c1cnn2Cc1ccncc1 | > 50000 nM | inactive |  | 249 nM |  | inactive | 
O=C(O)c1cc(-c2cccc3cccnc23)nc2c1cnn2Cc1ccncc1 | 22500 nM | inactive |  | 776 nM |  | inactive | 
OCc1cc(-c2ccccc2)nc2c1cnn2Cc1ccncc1 | 16800 nM | inactive |  | 102 nM |  | inactive | 
COc1ccc(COc2ccc(-c3cc(C(=O)O)c4cnn(Cc5ccncc5)c4n3)cc2)cc1 | 5800 nM | inactive |  | 44.5 nM |  | inactive | 
Nc1ccc(-c2cc(C(=O)O)c3cnn(Cc4ccncc4)c3n2)cc1 | 4080 nM | inactive |  | 78.2 nM |  | inactive | 
Nc1cc(-c2ccccc2)nc2c1cnn2Cc1ccncc1 | 36400 nM | inactive |  | 200 nM |  | inactive | 
Cc1ccc(-c2cc(C(=O)O)c3cnn(Cc4ccncc4)c3n2)cc1 | 1440 nM | inactive |  | 212 nM |  | inactive | 
O=C(c1ccccc1)c1ccc(-c2cc(C(=O)O)c3cnn(Cc4ccncc4)c3n2)cc1 |  | inactive | > 125 µM |  | > 125 µM | inactive | 
O=C(O)c1cc(-c2cccc(-c3ccccc3)c2)nc2c1cnn2Cc1ccncc1 | 3600 nM | inactive |  | 164 nM |  | inactive | 
O=C(O)c1cc(-c2cccs2)nc2c1cnn2Cc1ccncc1 | 6680 nM | inactive |  | 443 nM |  | inactive | 
CCNC(=O)c1cc(-c2ccccc2)nc2c1cnn2Cc1ccncc1 | > 50000 nM | inactive |  | 908 nM |  | inactive | 
O=C(O)c1ccc(-c2cc(C(=O)O)c3cnn(Cc4ccncc4)c3n2)cc1 | 6100 nM | inactive |  | 776 nM |  | inactive | 
O=C(O)c1cc(-c2cccc(O)c2)nc2c1cnn2Cc1ccncc1 | 7670 nM | inactive |  | 124 nM |  | inactive | 
O=C(O)c1cc(-c2ccc(O)cc2)nc2c1cnn2Cc1ccncc1 | 3700 nM | inactive |  | 8.85 nM |  | inactive | 
O=C(O)c1cc(NCCCO)nc2c1cnn2Cc1ccncc1 | 97700 nM | inactive |  | 2460 nM |  | inactive | 
O=C(O)c1cc(-c2cccnc2)nc2c1cnn2Cc1ccncc1 | 16800 nM | inactive |  | 132 nM |  | inactive | 

Structure (SMILES) | Kd [1] | Activity (Acinetobacter baumannii [2]) | MIC99 [3] | Kd [4] | MIC99 [5] | Activity (Acinetobacter baumannii [6]) | Selectivity ratio [7]
CCOC(=O)c1cc(-c2ccc(C(=O)c3ccccc3)cc2)nc2c1cnn2Cc1ccncc1 |  |  | > 125 µM |  | > 125 µM |  | 
CN(C)C(=O)c1cc(-c2ccccc2)nc2c1cnn2Cc1ccncc1 | > 50000 nM | inactive |  | 334 nM |  | inactive | 
O=C(O)c1cc(-c2ccc(-c3ccc(Br)cc3)cc2)nc2c1cnn2Cc1ccncc1 | 19700 nM | inactive |  | 181 nM |  | inactive | 
C#Cc1cc(C(=O)O)c2cnn(Cc3ccncc3)c2n1 | 18500 nM | inactive |  | 2040 nM |  | inactive | 
CCOC(=O)c1cc(-c2ccc(Cl)s2)nc2c1cnn2Cc1ccncc1 |  |  | 25 µM (≈ 9.97 µg/mL) |  | 25 µM (≈ 9.97 µg/mL) |  | 
O=C(O)c1cc(-c2ccc(-c3ccccc3)cc2)nc2c1cnn2Cc1ccncc1 | 3500 nM | inactive |  | 125 nM |  | inactive | 
CCCCCCCCOc1ccc(-c2cc(C(=O)O)c3cnn(Cc4ccncc4)c3n2)cc1 | > 50000 nM | inactive |  | 191 nM |  | inactive | 
O=C(O)c1cc(-c2ccc3[nH]ccc3c2)nc2c1cnn2Cc1ccncc1 | 2900 nM | inactive |  | 61.8 nM |  | inactive | 
CCCCCCCCCCCCOc1ccc(-c2cc(C(=O)O)c3cnn(Cc4ccncc4)c3n2)cc1 | > 50000 nM | inactive |  | 28400 nM |  | inactive | 
O=C(O)c1cc(-c2ccc(OCc3ccccc3)cc2)nc2c1cnn2Cc1ccncc1 | 5400 nM | inactive |  | 2.14 nM |  | inactive | 1000
O=C(O)c1cc(N2CCOCC2)nc2c1cnn2Cc1ccncc1 | 29100 nM | inactive |  | 1450 nM |  | inactive | 
Cc1ccccc1-c1cc(C(=O)O)c2cnn(Cc3ccncc3)c2n1 | > 100000 nM | inactive |  | 2150 nM |  | inactive | 
O=C(O)c1cc(-c2ccccc2)nc2c1cnn2Cc1ccncc1 |  | inactive | > 125 µM |  | > 125 µM | inactive | 
O=C(O)c1cc(-c2cncc3ccccc23)nc2c1cnn2Cc1ccncc1 | > 100000 nM | inactive |  | 7730 nM |  | inactive | 
Cc1cccc(-c2cc(C(=O)O)c3cnn(Cc4ccncc4)c3n2)c1 | 7400 nM | inactive |  | 158 nM |  | inactive | 
O=C(O)c1cc(-c2cncnc2)nc2c1cnn2Cc1ccncc1 | 13600 nM | inactive |  | 583 nM |  | inactive | 
O=C(O)c1cc(-c2ccccc2O)nc2c1cnn2Cc1ccncc1 | 6500 nM | inactive |  | 255 nM |  | inactive | 
O=C(O)c1cc(-c2ccc(Cl)s2)nc2c1cnn2Cc1ccncc1 |  | inactive | 50 µM (≈ 18.5 µg/mL) |  | 50 µM (≈ 18.5 µg/mL) | inactive | 
O=C(O)c1cc(-c2ccccc2-c2ccccc2Cl)nc2c1cnn2Cc1ccncc1 | > 50000 nM | inactive |  | 19700 nM |  | inactive | 
O=C(O)c1cc(-c2ccc(Oc3ccccc3)cc2)nc2c1cnn2Cc1ccncc1 |  | inactive | 25 µM (≈ 10.6 µg/mL) |  | 25 µM (≈ 10.6 µg/mL) | inactive | 
O=C(O)c1cc(-c2ccccc2Cl)nc2c1cnn2Cc1ccncc1 | > 100000 nM | inactive |  | 2480 nM |  | inactive | 
